Rev-erbA mod = Rev-erb alpha (human) modulation; Rev-erbα–FITC-DNA binding, fluorescence polarization, 90 min; activity, % at 10 µM; actives 0.79% (n = 370,000); P20393;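 active = activity above about 14%, limit read from the data; passing the limit was not always enough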
NR2E3 ag-1 = activates human photoreceptor nuclear receptor NR2E3. Q9Y5X4. GST-NR2E3/biotin-RetCOR TR-FRET, 1536-well. inhibition of corepressor binding, % at 4.78 µM. actives 0.12% (n = 320,000). AID 2300;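 active = percent inhibition above the cutoff of mean plus 3 SD of all tested compounds, set per screening campaign, cut at about 20% in these data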
Target sequence (Q9Y5X4 whole entry, looked up): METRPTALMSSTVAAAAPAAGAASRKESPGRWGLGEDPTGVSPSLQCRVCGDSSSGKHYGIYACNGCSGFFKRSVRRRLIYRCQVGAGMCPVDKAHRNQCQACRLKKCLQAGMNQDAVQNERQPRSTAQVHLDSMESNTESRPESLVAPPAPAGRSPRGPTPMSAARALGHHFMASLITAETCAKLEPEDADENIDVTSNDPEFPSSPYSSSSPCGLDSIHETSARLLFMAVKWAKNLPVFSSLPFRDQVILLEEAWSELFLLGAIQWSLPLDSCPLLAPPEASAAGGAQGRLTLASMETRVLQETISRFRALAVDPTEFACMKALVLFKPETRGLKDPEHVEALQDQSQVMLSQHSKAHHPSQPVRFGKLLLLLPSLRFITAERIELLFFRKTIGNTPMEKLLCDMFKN
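Material – GST-tagged NR2E3 plus biotinylated RetCOR corepressor · Quantity – NR2E3 fusion 1.35 nM · Times – 5 h incubation at 4 °C · Medium – pH 7.5 Tris-based buffer · Technique – TR-FRET, Eu(K)-anti-GST donor, streptavidin-D2 acceptor, ex 340, em 617/671 nm · Benchmarks – high control biotin, low control 0.6% DMSO · Format – 1536-well plates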
NR2E3 ag-2 = human photoreceptor-specific nuclear receptor agonism; inhibition of corepressor binding, % at 3.98 µM; actives 0.35% (n = 360,000); CHO-S Gal4-NCOR/VP16-NR2E3 two-hybrid, luciferase; Q9Y5X4;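 active = inhibition above the mean of all tested compounds plus 3 SD, cut at about 70% in these data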;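 also: higher means lower luciferase signal from less NR2E3 corepressor binding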
PG9 binder = small molecules binding HIV-1 gp120 antibody PG9; TR-FRET gp120-PG9 antibody binding; inhibition, % at 6.7 µM; actives 0.43% (n = 360,000); in the data active = inhibition above about 8.5%
Rev-erbA confirm = Rev-erb alpha (human) modulation, hit confirmation. shares compounds with Rev-erbA mod. activation, % at 25 µM. Rev-erb alpha FITC-DNA binding, fluorescence polarization, 90 min. actives 61% (n = 3,000);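 active = activation at or above a set limit, or at least 3 SD above the negative control mean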
RORg DNA counter = counter-screen for Rev-erb alpha modulators: RORgamma DNA binding; shares compounds with Rev-erbA mod; IC50, µM; actives 8% (n = 910); purified RORgamma protein-FITC-DNA binding, fluorescence polarization;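 active = Compounds whose fitted half-maximal concentration for disrupting protein-DNA binding is below 10 micromolar; the record names Rev-erb in its text, so the target is in doubt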
Hits are given with their value. Rows were chosen to be rich in hits. Some 1.4% of all compounds tested hit in one or more screens of this group.

How did Cc1ccc(S(=O)(=O)c2nnn3c2nc(N2CCCCC2)c2ccccc23)cc1 do in these assays?
Rev-erbA mod: inactive; NR2E3 ag-1: inactive; NR2E3 ag-2: inactive; PG9 binder: inactive

How did CCCc1nc2sc(C(=O)OCC)c(N)c2c2c1COC(C)(C)C2 do in these assays?
Rev-erbA mod: 47.8; NR2E3 ag-1: inactive; NR2E3 ag-2: inactive; PG9 binder: inactive; Rev-erbA confirm: 25.4

What do the screens show for `CCc1cc(-c2n[nH]c(C)c2-c2nc3ccccc3s2)c(O)cc1OCC(=O)NN`?
Rev-erbA mod: 13; NR2E3 ag-1: inactive; NR2E3 ag-2: inactive; PG9 binder: inactive; Rev-erbA confirm: inactive

How did O=C(CCN1C(=O)COc2ccccc21)NCc1cccnc1 do in these assays?
Rev-erbA mod: inactive; NR2E3 ag-1: inactive; NR2E3 ag-2: inactive; PG9 binder: inactive

What do the screens show for `O=C(CCc1nc2sc3c(c2c(=O)[nH]1)CCCC3)NCCc1ccc(Cl)cc1`?
Rev-erbA mod: 20.6; NR2E3 ag-2: inactive; PG9 binder: inactive; Rev-erbA confirm: inactive

What do the screens show for `CC(C)CCN1C(=O)c2cccc3c(N)ccc(c23)C1=O`?
Rev-erbA mod: 139; NR2E3 ag-1: inactive; NR2E3 ag-2: inactive; PG9 binder: inactive; Rev-erbA confirm: 132; RORg DNA counter: inactive

What do the screens show for `Cc1ccc(C(=O)C2=C(O)C(=O)N(c3ncccn3)C2c2ccc(Br)cc2)o1` (stereo not drawn)?
NR2E3 ag-1: inactive

Results for CCOc1ccccc1NC(=O)c1sc2nc(C)nc(N3CCOCC3)c2c1C ?
Rev-erbA mod: 41; NR2E3 ag-1: inactive; NR2E3 ag-2: inactive; PG9 binder: inactive; Rev-erbA confirm: inactive

What do the screens show for `NS(=O)(=O)c1ccc(CNC(=O)c2cc(-c3ccccn3)nc3ccc(Cl)cc23)cc1`?
Rev-erbA mod: 23.2; NR2E3 ag-1: inactive; NR2E3 ag-2: inactive; PG9 binder: inactive; Rev-erbA confirm: 18.7

How did O=C1CCN(CC2CCCCC2)C=C1C(=O)c1ccccc1 do in these assays?
Rev-erbA mod: inactive; NR2E3 ag-2: inactive; PG9 binder: inactive

How did N#Cc1c(-c2ccccc2)oc(=O)c2ccccc12 do in these assays?
Rev-erbA mod: 20; NR2E3 ag-1: inactive; NR2E3 ag-2: inactive; PG9 binder: inactive; Rev-erbA confirm: inactive

What do the screens show for `Cc1ccc(-c2nc(CSCC(=O)N3CCOCC3)c(C)o2)cc1`?
Rev-erbA mod: inactive; NR2E3 ag-1: inactive; NR2E3 ag-2: inactive; PG9 binder: inactive

Results for CC[C@H](C)[C@@H](CO)NC(=O)[C@H]1O[C@@H](n2ccc(=O)[nH]c2=O)[C@H](O)[C@@H]1O ?
Rev-erbA mod: inactive; NR2E3 ag-2: inactive; PG9 binder: inactive

What do the screens show for `Cc1ccc(C(=O)NC2CCCN(c3ccc(C(F)(F)F)cn3)C2)cn1` (stereo not drawn)?
Rev-erbA mod: inactive; NR2E3 ag-1: inactive; NR2E3 ag-2: inactive; PG9 binder: inactive

Results for Nc1ccc2c3c(cccc13)C(=O)N(c1ccccc1)C2=O ?
Rev-erbA mod: 92; NR2E3 ag-2: inactive; PG9 binder: inactive; Rev-erbA confirm: 80; RORg DNA counter: inactive

What do the screens show for `CCOC(=O)c1sc(NC(=O)CSc2nc3c(c(-c4ccc(OC)cc4)c2C#N)CCCC3)c(C#N)c1C`?
Rev-erbA mod: 32; NR2E3 ag-1: inactive; NR2E3 ag-2: inactive; PG9 binder: inactive; Rev-erbA confirm: 22

What do the screens show for `COc1ccccc1NC(=O)c1sc2nc3n(c(=O)c2c1C)CCC3`?
Rev-erbA mod: 43; NR2E3 ag-1: inactive; NR2E3 ag-2: inactive; PG9 binder: inactive; Rev-erbA confirm: 29

How did COc1cc(C2C(C(=O)c3ccco3)=C(O)C(=O)N2Cc2ccccc2)ccc1O (stereo not drawn) do in these assays?
Rev-erbA mod: inactive; NR2E3 ag-1: inactive; NR2E3 ag-2: inactive; PG9 binder: inactive

What do the screens show for `Cc1ccccc1NC(=O)Cc1nc(COC(=O)c2cc(Cl)ccc2O)cs1`?
Rev-erbA mod: 19; NR2E3 ag-1: inactive; NR2E3 ag-2: inactive; PG9 binder: inactive; Rev-erbA confirm: inactive

How did O=C1C[C@@H](c2ccccc2)N=C2N(Cc3ccc4c(c3)OCO4)C/C(=C/c3ccccc3)N12 do in these assays?
Rev-erbA mod: inactive

How did CCOC(=O)c1sc(=NC(=O)c2cc(OC)c(OC)c(OC)c2)n(C)c1C do in these assays?
Rev-erbA mod: 30.3; NR2E3 ag-1: inactive; NR2E3 ag-2: inactive; PG9 binder: 28.2; Rev-erbA confirm: inactive

How did CCC[C@H]1OC(=O)[C@@H]2CCCN2C(=O)[C@H]([C@H](C)Cc2ccccc2)NC(=O)[C@@H]2CCCN2C(=O)[C@@H]2CCCN2C(=O)[C@H](C(C)C)OC(=O)[C@@H]2CCCN2C(=O)[C@H](C(C)C)NC(=O)C1(C)C do in these assays?
Rev-erbA mod: inactive

Results for COc1ccc(-c2oc(=O)c3cc(OC)c(OC)cc3c2C#CCCCO)cc1 ?
Rev-erbA mod: inactive; NR2E3 ag-2: inactive; PG9 binder: inactive

Results for O=C(Nc1cccc(-c2nc3ccccc3s2)c1)c1ccc2c(c1)OCO2 ?
Rev-erbA mod: 45; NR2E3 ag-1: inactive; NR2E3 ag-2: inactive; PG9 binder: inactive; Rev-erbA confirm: inactive

What do the screens show for `CNC(=O)C[C@H]1CC[C@H]2[C@@H](COc3ccc(NC(=O)Nc4ccccc4)cc3C(=O)N2C)O1`?
Rev-erbA mod: 27.7; Rev-erbA confirm: 14.0

How did Cc1ccc(OCC(=O)NNC(=O)C2CCN(c3nc(C)cc(C)n3)CC2)cc1 do in these assays?
Rev-erbA mod: 22.8; NR2E3 ag-1: inactive; NR2E3 ag-2: inactive; PG9 binder: inactive; Rev-erbA confirm: inactive

How did Cc1[nH]nc(NCCO)c1[N+](=O)[O-] do in these assays?
Rev-erbA mod: inactive; NR2E3 ag-1: inactive; NR2E3 ag-2: inactive; PG9 binder: inactive

What do the screens show for `O=C(NC1CCCCN(Cc2ccc(Cl)cc2)C1=O)c1cccc2nsnc12` (stereo not drawn)?
Rev-erbA mod: inactive

How did Cc1cc(C)c2c(C)c(C(=O)NCc3ccc(S(N)(=O)=O)cc3)oc2c1 do in these assays?
Rev-erbA mod: 28; NR2E3 ag-1: inactive; NR2E3 ag-2: inactive; PG9 binder: inactive; Rev-erbA confirm: 20

Results for CCOC(=O)c1sc(NC(=O)CSc2nc(C)cc(-c3ccccc3)n2)c(C#N)c1C ?
Rev-erbA mod: inactive; NR2E3 ag-1: inactive; NR2E3 ag-2: inactive; PG9 binder: inactive

Results for CC(=O)c1cccc(NC(=O)Cn2nc(-c3ccc(Cl)cc3)ccc2=O)c1 ?
Rev-erbA mod: 23; NR2E3 ag-1: inactive; NR2E3 ag-2: inactive; PG9 binder: inactive; Rev-erbA confirm: inactive

How did Cn1ncc(SCc2ccccc2)c(Cl)c1=O do in these assays?
Rev-erbA mod: inactive; NR2E3 ag-1: inactive; NR2E3 ag-2: inactive; PG9 binder: inactive

How did CN1C(=O)c2cccc(NCCCN3C(=O)c4ccccc4C3=O)c2C1=O do in these assays?
Rev-erbA mod: 46.2; NR2E3 ag-1: inactive; NR2E3 ag-2: inactive; PG9 binder: inactive; Rev-erbA confirm: 19.1

What do the screens show for `CC(C)(C)N(Cc1cn(Cc2ccccc2)nn1)S(=O)(=O)c1ccccc1Br`?
Rev-erbA mod: inactive

What do the screens show for `C[C@]12CCC(=O)C=C1CCC1C2[C@@H](O)C[C@@]2(C)C1CC[C@]2(O)C(=O)CO` (stereo partly drawn)?
Rev-erbA mod: inactive

What do the screens show for `O=C(Nc1ccc(O)c(-c2nc3ccccc3s2)c1)c1cccs1`?
Rev-erbA mod: 360.1; NR2E3 ag-1: inactive; NR2E3 ag-2: inactive; PG9 binder: 36.1; Rev-erbA confirm: 702.9; RORg DNA counter: inactive
